Data from ChEMBL document CHEMBL3120099, “Novel S1P(1) receptor agonists--part 2: from bicyclo[3.1.0]hexane-fused thiophenes to isobutyl substituted thiophenes” (J Med Chem, 2014).

Each molecule was assayed on Rattus norvegicus (assay: Lymphopenic activity in Wistar rat assessed as reduction in blood lymphocyte count at 10 mg/kg, po after 3 hrs).
Type: functional
Set-up: scale not given: the % may be the effect or the level left
Procedure, shortened: (§1)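 Normotensive male Wistar rats given 1–10 mg/kg by gavage in 5% DMSO/7.5% succinylated gelatin. Blood taken before and 3, 6 and 24 h after dosing, with later times for some compounds. Lymphocytes counted by hematology analyzer. % LC change calculated per animal relative to the predose value (=100%). Mean ± SEM.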

Structure (SMILES)	Activity
Cc1cc(-c2noc(-c3cc(CC(C)C)c(C)s3)n2)cc(C)c1OCC(O)CNC(=O)CO (racemic)	-77%
CCCCc1ccc(-c2nc(-c3cc(C)c(OCC(O)CNC(=O)CO)c(C)c3)no2)s1 (racemic)	-66%
Cc1cc(-c2noc(-c3sc(C)c4c3CCC(C)(C)C4)n2)cc(C)c1OCC(O)CNC(=O)CO (racemic)	-70%
Cc1cc(-c2noc(-c3sc(C)c(CC(C)C)c3C)n2)cc(C)c1OCC(O)CNC(=O)CO (racemic)	-78%
CCCc1ccc(-c2nc(-c3cc(C)c(OCC(O)CNC(=O)CO)c(C)c3)no2)s1 (racemic)	-65%
CCc1c(-c2nc(-c3cc(C)c(OCC(O)CNC(=O)CO)c(C)c3)no2)sc(C)c1CC(C)C (racemic)	-30%

These molecules were tested on Rattus norvegicus (assay: Lymphopenic activity in Wistar rat assessed as reduction in blood lymphocyte count at 10 mg/kg, po after 24 hrs).
Type: functional
Procedure, shortened: as §1

Structure (SMILES)	% change in blood lymphocyte count from predose
Cc1cc(-c2noc(-c3cc(CC(C)C)c(C)s3)n2)cc(C)c1OCC(O)CNC(=O)CO (racemic)	-91%
CCCCc1ccc(-c2nc(-c3cc(C)c(OCC(O)CNC(=O)CO)c(C)c3)no2)s1 (racemic)	18%
Cc1cc(-c2noc(-c3sc(C)c4c3CCC(C)(C)C4)n2)cc(C)c1OCC(O)CNC(=O)CO (racemic)	-77%
Cc1cc(-c2noc(-c3sc(C)c(CC(C)C)c3C)n2)cc(C)c1OCC(O)CNC(=O)CO (racemic)	-93%
CCCc1ccc(-c2nc(-c3cc(C)c(OCC(O)CNC(=O)CO)c(C)c3)no2)s1 (racemic)	31%
CCc1c(-c2nc(-c3cc(C)c(OCC(O)CNC(=O)CO)c(C)c3)no2)sc(C)c1CC(C)C (racemic)	-25%

What follows are molecules tested on Rattus norvegicus (assay: Lymphopenic activity in Wistar rat assessed as reduction in blood lymphocyte count at 10 mg/kg, po after 6 hrs).
Type: functional
Set-up: scale not given: the % may be the effect or the level left
Procedure, shortened: as §1

Structure (SMILES)	Activity
Cc1cc(-c2noc(-c3cc(CC(C)C)c(C)s3)n2)cc(C)c1OCC(O)CNC(=O)CO (racemic)	-78%
CCCCc1ccc(-c2nc(-c3cc(C)c(OCC(O)CNC(=O)CO)c(C)c3)no2)s1 (racemic)	-52%
Cc1cc(-c2noc(-c3sc(C)c4c3CCC(C)(C)C4)n2)cc(C)c1OCC(O)CNC(=O)CO (racemic)	-73%
Cc1cc(-c2noc(-c3sc(C)c(CC(C)C)c3C)n2)cc(C)c1OCC(O)CNC(=O)CO (racemic)	-86%
CCCc1ccc(-c2nc(-c3cc(C)c(OCC(O)CNC(=O)CO)c(C)c3)no2)s1 (racemic)	-59%
CCc1c(-c2nc(-c3cc(C)c(OCC(O)CNC(=O)CO)c(C)c3)no2)sc(C)c1CC(C)C (racemic)	-40%

What follows are molecules tested against Sphingosine 1-phosphate receptor 1 (Homo sapiens, UniProt P21453) (assay: Agonist activity at human recombinant S1P1 receptor expressed in CHO cells assessed as membrane-bound 35S-GTPgammaS incubated 30 mins prior to substrate addition measured after 1 hr by topcount scintillation counting analysis).
Type: functional, cell-based

Sphingosine 1-phosphate receptor 1, sequence (P21453 whole entry): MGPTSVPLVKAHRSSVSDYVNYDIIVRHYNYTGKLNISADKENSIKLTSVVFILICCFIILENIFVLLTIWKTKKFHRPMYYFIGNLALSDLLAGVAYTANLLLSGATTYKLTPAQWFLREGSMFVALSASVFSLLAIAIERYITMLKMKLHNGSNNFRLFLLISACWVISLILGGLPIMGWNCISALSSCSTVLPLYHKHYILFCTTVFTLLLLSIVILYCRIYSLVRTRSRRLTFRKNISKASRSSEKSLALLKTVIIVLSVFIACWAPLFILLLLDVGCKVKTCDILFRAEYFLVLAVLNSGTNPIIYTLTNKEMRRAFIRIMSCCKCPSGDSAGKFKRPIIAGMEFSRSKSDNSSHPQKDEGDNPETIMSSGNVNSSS

Structure (SMILES)	EC50
CCCCc1ccc(-c2nc(-c3cc(C)c(OCC(O)CNC(=O)CO)c(C)c3)no2)s1 (racemic)	4.7 nM
Cc1cc(-c2noc(-c3sc(C)c4c3CCC(C)(C)C4)n2)cc(C)c1OCC(O)CNC(=O)CO (racemic)	1.6 nM
Cc1cc(-c2noc(-c3sc(C)c(CC(C)C)c3C)n2)cc(C)c1OCC(O)CNC(=O)CO (racemic)	0.5 nM
CCCc1ccc(-c2nc(-c3cc(C)c(OCC(O)CNC(=O)CO)c(C)c3)no2)s1 (racemic)	0.9 nM

Further lines, results first:

EC50	Structure (SMILES)
1.5 nM	Cc1cc(-c2noc(-c3cc(CC(C)C)c(C)s3)n2)cc(C)c1OCC(O)CNC(=O)CO (racemic)
6.6 nM	CCc1c(-c2nc(-c3cc(C)c(OCC(O)CNC(=O)CO)c(C)c3)no2)sc(C)c1CC(C)C (racemic)

The molecules below were run on Rattus norvegicus (assay: Lymphopenic activity in Wistar rat assessed as reduction in blood lymphocyte count at 10 mg/kg, po after 72 hrs).
Type: functional
Set-up: scale not given: the % may be the effect or the level left
Procedure, shortened: as §1

Structure (SMILES)	Activity
Cc1cc(-c2noc(-c3sc(C)c4c3CCC(C)(C)C4)n2)cc(C)c1OCC(O)CNC(=O)CO (racemic)	-73%

The molecules below were run on Rattus norvegicus (assay: Lymphopenic activity in Wistar rat assessed as reduction in blood lymphocyte count at 10 mg/kg, po after 144 hrs).
Type: functional
Set-up: scale not given: the % may be the effect or the level left
Procedure, shortened: as §1

Structure (SMILES)	Activity
Cc1cc(-c2noc(-c3sc(C)c4c3CCC(C)(C)C4)n2)cc(C)c1OCC(O)CNC(=O)CO (racemic)	-7%

The molecules below were run against Sphingosine 1-phosphate receptor 3 (Homo sapiens, UniProt Q99500) (assay: Agonist activity at human recombinant S1P3 receptor expressed in CHO cells assessed as membrane-bound 35S-GTPgammaS incubated 30 mins prior to substrate addition measured after 1 hr by topcount scintillation counting analysis).
Type: functional, cell-based

Sphingosine 1-phosphate receptor 3, sequence (Q99500 whole entry): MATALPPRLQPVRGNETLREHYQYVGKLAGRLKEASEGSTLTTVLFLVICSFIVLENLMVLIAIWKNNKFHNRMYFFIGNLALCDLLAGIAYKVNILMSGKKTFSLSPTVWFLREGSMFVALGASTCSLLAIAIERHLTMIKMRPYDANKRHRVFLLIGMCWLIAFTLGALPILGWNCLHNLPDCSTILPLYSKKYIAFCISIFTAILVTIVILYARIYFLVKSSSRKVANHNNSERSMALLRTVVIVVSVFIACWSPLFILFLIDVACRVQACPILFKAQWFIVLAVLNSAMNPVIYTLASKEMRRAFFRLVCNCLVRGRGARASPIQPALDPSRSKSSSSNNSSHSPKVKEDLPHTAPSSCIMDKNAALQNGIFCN

Structure (SMILES)	EC50
CCCCc1ccc(-c2nc(-c3cc(C)c(OCC(O)CNC(=O)CO)c(C)c3)no2)s1 (racemic)	1250 nM
Cc1cc(-c2noc(-c3sc(C)c4c3CCC(C)(C)C4)n2)cc(C)c1OCC(O)CNC(=O)CO (racemic)	15 nM
Cc1cc(-c2noc(-c3sc(C)c(CC(C)C)c3C)n2)cc(C)c1OCC(O)CNC(=O)CO (racemic)	74 nM
CCCc1ccc(-c2nc(-c3cc(C)c(OCC(O)CNC(=O)CO)c(C)c3)no2)s1 (racemic)	1150 nM

Results, then the molecule that gave them:

EC50	Structure (SMILES)
236 nM	Cc1cc(-c2noc(-c3cc(CC(C)C)c(C)s3)n2)cc(C)c1OCC(O)CNC(=O)CO (racemic)
172 nM	CCc1c(-c2nc(-c3cc(C)c(OCC(O)CNC(=O)CO)c(C)c3)no2)sc(C)c1CC(C)C (racemic)
